Experimental findings from the M2OR odorant receptor database are described below.

Common to all, as to settings: stereoisomer not certain
One assay deals with T1, UniProt Q8VGL0.
T1 sequence (whole entry): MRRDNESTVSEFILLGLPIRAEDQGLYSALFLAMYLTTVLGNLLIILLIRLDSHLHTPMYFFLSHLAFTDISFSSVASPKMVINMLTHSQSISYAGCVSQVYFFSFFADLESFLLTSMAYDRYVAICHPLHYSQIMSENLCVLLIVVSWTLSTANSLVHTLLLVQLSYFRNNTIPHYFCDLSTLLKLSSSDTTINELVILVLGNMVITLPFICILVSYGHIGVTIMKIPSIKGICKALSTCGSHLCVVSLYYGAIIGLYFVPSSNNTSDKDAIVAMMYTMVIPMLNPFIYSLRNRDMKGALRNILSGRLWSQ
The procedure, abridged: (§1)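 Whether a receptor–molecule pair is responsive (active) rests on the original authors' judgment that its measured signal was statistically different from baseline. Pairs without that judgment are non-responsive (inactive). Sources used varied assay methods, commonly transient luciferase assays in mammalian cell lines.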

In another assay the target is T2, UniProt Q8VGU3.
T2 sequence (whole entry): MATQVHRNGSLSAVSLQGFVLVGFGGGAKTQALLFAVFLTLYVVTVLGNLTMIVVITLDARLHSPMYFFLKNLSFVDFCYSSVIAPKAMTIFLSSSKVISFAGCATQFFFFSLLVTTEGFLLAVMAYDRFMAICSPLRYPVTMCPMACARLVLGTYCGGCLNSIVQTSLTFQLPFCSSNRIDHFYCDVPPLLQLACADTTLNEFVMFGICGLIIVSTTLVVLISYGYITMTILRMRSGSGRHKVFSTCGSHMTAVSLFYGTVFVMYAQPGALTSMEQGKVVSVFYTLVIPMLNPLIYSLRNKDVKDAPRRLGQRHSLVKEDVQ
The procedure, abridged:
as §1

Another assay has as its target T3, UniProt Q8VGV7.
T3 sequence (whole entry): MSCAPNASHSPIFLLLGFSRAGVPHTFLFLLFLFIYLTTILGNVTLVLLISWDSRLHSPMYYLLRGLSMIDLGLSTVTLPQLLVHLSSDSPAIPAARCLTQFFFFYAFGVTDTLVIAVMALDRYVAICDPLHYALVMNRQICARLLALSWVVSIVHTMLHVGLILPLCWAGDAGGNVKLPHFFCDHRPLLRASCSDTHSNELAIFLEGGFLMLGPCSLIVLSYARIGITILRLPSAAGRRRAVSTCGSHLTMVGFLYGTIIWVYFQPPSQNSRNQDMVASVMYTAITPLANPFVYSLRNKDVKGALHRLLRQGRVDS
The method in brief: as §1

A further assay deals with T4, UniProt Q8VGX3.
T4 sequence (whole entry): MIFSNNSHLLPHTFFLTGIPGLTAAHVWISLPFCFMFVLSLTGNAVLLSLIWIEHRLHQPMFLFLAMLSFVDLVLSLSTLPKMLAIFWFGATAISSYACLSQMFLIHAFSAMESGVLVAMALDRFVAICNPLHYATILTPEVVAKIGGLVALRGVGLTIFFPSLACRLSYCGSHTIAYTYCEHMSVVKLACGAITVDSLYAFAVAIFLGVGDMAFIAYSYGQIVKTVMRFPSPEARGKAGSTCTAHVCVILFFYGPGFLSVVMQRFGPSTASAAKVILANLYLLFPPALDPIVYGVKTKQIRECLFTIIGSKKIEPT
The procedure, abridged:
as §1

A further assay addresses T5, UniProt Q8VGX5.
T5 sequence (whole entry): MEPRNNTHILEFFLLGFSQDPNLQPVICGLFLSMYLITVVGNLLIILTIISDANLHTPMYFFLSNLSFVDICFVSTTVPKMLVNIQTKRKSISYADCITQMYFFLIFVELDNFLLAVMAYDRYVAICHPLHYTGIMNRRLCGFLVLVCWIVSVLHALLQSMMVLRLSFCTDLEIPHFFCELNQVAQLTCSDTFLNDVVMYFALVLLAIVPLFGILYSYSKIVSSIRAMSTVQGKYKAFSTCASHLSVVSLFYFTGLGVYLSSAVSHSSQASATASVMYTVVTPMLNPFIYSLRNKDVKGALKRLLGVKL
The method in brief:
as §1

For the next assay, the target named is T6, UniProt Q8VGZ2.
T6 sequence (whole entry): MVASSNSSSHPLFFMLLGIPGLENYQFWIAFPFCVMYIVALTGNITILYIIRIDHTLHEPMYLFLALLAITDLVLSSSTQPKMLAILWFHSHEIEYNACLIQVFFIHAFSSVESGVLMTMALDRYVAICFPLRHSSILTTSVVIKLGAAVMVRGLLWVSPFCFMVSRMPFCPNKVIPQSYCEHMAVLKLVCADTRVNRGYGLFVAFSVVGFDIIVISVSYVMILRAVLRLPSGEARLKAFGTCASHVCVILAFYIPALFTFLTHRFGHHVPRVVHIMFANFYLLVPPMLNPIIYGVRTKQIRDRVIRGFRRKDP
The method in brief:
as §1

The target of a further assay is T7, UniProt Q8VGZ7.
T7 sequence (whole entry): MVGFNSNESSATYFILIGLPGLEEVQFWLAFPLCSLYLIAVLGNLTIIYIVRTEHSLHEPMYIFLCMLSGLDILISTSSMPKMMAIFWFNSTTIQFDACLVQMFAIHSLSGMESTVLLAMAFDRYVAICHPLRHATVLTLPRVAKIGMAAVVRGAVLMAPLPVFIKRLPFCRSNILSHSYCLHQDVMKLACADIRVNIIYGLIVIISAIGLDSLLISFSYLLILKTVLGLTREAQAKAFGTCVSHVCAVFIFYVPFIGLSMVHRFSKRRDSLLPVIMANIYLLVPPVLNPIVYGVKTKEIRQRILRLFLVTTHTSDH
The method in brief:
as §1

The next assay addresses T8, UniProt Q8VH16.
T8 sequence (whole entry): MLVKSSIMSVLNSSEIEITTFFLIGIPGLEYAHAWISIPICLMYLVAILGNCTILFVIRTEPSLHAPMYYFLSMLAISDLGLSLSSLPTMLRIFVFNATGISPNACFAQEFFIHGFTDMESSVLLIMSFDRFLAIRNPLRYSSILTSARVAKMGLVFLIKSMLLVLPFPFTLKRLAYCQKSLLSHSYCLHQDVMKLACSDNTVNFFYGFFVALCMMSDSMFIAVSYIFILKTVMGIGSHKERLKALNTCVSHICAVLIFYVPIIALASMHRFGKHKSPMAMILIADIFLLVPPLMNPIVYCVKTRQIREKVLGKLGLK
The method in brief:
as §1

A further assay has as its target T9, UniProt Q8VH20.
T9 sequence (whole entry): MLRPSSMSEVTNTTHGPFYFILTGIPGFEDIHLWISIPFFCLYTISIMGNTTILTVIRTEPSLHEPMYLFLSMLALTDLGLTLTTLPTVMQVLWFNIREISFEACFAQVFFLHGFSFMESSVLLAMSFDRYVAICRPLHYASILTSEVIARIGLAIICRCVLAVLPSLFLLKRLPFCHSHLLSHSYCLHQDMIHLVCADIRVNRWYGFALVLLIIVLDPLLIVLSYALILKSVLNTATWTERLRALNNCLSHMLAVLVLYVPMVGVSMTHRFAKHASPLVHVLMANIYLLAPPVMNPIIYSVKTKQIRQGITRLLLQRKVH
The method in brief: as §1
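Note: active if original authors judged signal statistically different from baseline.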

As for `CCCCCCC(Br)C(=O)O` (configuration not stated), the “odorant receptor agonist call” value in the assay with UniProt Q8VGL0, in the assay with UniProt Q8VGU3, in the assay with UniProt Q8VGV7, with UniProt Q8VGX3, in the assay with UniProt Q8VGX5 and with UniProt Q8VGZ2 was “inactive” throughout. Moreover, the “odorant receptor agonist call” value with UniProt Q8VGZ7 and with UniProt Q8VH16 was “inactive” each time. Besides, the “odorant receptor agonist call” value with UniProt Q8VH20 is “active”.
Turning to `CCCCC(Br)C(=O)O` (configuration not stated), the “odorant receptor agonist call” value with UniProt Q8VGL0, in the assay with UniProt Q8VGU3, with UniProt Q8VGV7, with UniProt Q8VGX3, with UniProt Q8VGX5 and with UniProt Q8VGZ2 was “inactive” each time. The “odorant receptor agonist call” value with UniProt Q8VGZ7 and with UniProt Q8VH16 was “inactive” throughout. Moreover, in the assay with UniProt Q8VH20, the “odorant receptor agonist call” value is “active”.
For the molecule `O=Cc1ccccc1`, the “odorant receptor agonist call” value with UniProt Q8VGL0, with UniProt Q8VGU3, with UniProt Q8VGV7, in the assay with UniProt Q8VGX3, with UniProt Q8VGX5 and with UniProt Q8VGZ2 was “inactive” throughout. In addition, the “odorant receptor agonist call” value with UniProt Q8VGZ7, with UniProt Q8VH16 and with UniProt Q8VH20 was “inactive” throughout.
